The experiment relates to A2780. Briefly: Concentration required to inhibit 50% growth of A2780 human ovarian cancer cells. Type of experiment: functional, cell-based. Summed up:
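A2780 cells kept at 37 °C, 5% CO2, seeded at 1 × 10^4 cells per well, grown 72 h, then exposed for 24 h to complexes freshly dissolved in deionized water and diluted in RPMI to final 0.1, 1, 10 and 100 µM, in duplicate. Drug medium removed, cells washed with PBS, regrown in fresh medium and counted on day 7 by Coulter counter.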

Usually IC50 stands for the concentration at which inhibition is half-maximal.

[(nu6-p-cymene)RuCl2(isonicotinamide)] showed an IC50 of more than 150 µM. CISPLATIN: the IC50 was 0.5 µM.

In turn, “[(nu6-C6H5CO2CH3)RuCl(ethylenediamine)]PF6” registered an IC50 of 55 µM. Against the preceding substance, the IC50 is about 110-fold higher. Regarding [(nu6-p-cymene)RuBr(CH3CN)2]PF6, the IC50 is more than 150 µM. The result for CARBOPLATIN reads 6 µM; that for [(nu6-C6H6)RuCl(ethylenediamine)]PF6, 17 µM; that for [(nu6-C6H6)RuI(ethylenediamine)]PF6, 20 µM.

“[(nu6-p-cymene)RuCl(ethylenediamine)]PF6” returned an IC50 of 9 µM. The substance [(nu6-p-cymene)RuI(ethylenediamine)]PF6 came in with an IC50 of 8 µM. “[(nu6-C6H5C6H5)RuCl(N-ethylethylenediamine)]PF6” gave an IC50 of 6 µM.
